Measured values published in PMC4536915 (Nature chemical biology, 2015).
“And” between values parts separate entries of the source, which are not always exact repeats. Equal values may be shown once.

How the values were obtained:
P. aeruginosa PAO1 [1] = experiment: MIC by broth microdilution, wild-type strain; assay type: cell-based, Pseudomonas aeruginosa; settings: 24 h, 37 °C; listed as F
[2] = system: P. aeruginosa PAO1 MexABCDXY− (N150); experiment: MIC by broth microdilution, efflux-deficient strain; assay type: cell-based, Pseudomonas aeruginosa; settings: 24 h, 37 °C; listed as F
P. aeruginosa cells = experiment: Killing kinetics; assay type: cell-based, Pseudomonas aeruginosa; settings: 37°C; linear regression after 1 hr lag
P. aeruginosa PAO1 [3] = experiment: In vitro post-antibiotic effect; assay type: cell-based, Pseudomonas aeruginosa; settings: 1 h exposure, 1:1000 dilution
Summary of the method: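 Drug removed by 1:1000 dilution into pre-warmed medium. Regrowth at 37 °C counted immediately and hourly for 8 h (detection limit 1 log10 CFU/mL). Triplicate independent occasions; mechanistic PD model fitted.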

[4] = Plasma protein binding, equilibrium dialysis, mouse; assay type: in vitro ADME; settings: 50 μM
[5] = Plasma protein binding, equilibrium dialysis, human; assay type: in vitro ADME; settings: 50 μM
[6] = system: P. aeruginosa strain PAO1; experiment: Neutropenic mouse thigh infection model, single dose time course; assay type: in vivo, CD-1 mice; settings: resistance emergence test

In the case of `COc1ccc(-c2ccn(CC[C@](C)(C(=O)NO)S(C)(=O)=O)c(=O)c2)c(F)c1` [Compound 6], the “P.ae MIC PAO1” value (P. aeruginosa PAO1 [1]) is reported as 0.25 μg/ml and 0.61 μM, the “P.ae MIC PAO1 MexABCDXY−” value [2] is reported as 0.0075 μg/ml and 0.018 μM and the maximum killing rate (P. aeruginosa cells) is reported as 2.8 log10 CFU/hr. For the same compound, the “PAE at 4x MIC” value (P. aeruginosa PAO1 [3]) was 1.26 h, the “PAE at 8x MIC” value (P. aeruginosa PAO1 [3]) was 1.67 h and the “PAE at 16x MIC” value (P. aeruginosa PAO1 [3]) was 1.93 h. For the same compound, the “free fraction (fu)” value [4] was 0.41, the “free fraction (fu)” value [5] was 0.28 and the “CFU from 24 h timepoints on selective media (4× MIC)” value [6] was “no CFU were obtained”.
